# Results pooled from the literature.
# Protocols differ between the studies behind these lines.
# NPY2R: Neuropeptide Y receptor type 2 (NPY2R, Homo sapiens, UniProt P49146)
# DYRK1A: Dual specificity tyrosine-phosphorylation-regulated kinase 1A (DYRK1A, Homo sapiens, UniProt Q13627)
# PDGFRB: Platelet-derived growth factor receptor beta (PDGFRB, Homo sapiens, UniProt P09619)
SMILES,target,effect on,mode,method,concentration,quantity,value
CCN1/C(=C/C(C)=O)Sc2ccc(F)cc21,NPY2R,ligand displacement,,radioligand,10 µM,inhibition,0%
CCCCC(=O)Nc1ccc(-c2ccc3ncn(CCC)c(=O)c3c2)cn1,"Ephrin type-A receptor 7 (EPHA7, Homo sapiens, UniProt Q15375)",binding,,competition with immobilised ligand,0.5 µM,remaining binding,100%
CC(C)(C)C1CCc2c(C(=O)N/N=C/c3ccsc3)csc2C1 (centres unmarked),DYRK1A,enzyme activity,inhibitor,ADP detection,10 µM,inhibition,23.1%
NC/C(=C\F)COc1cccc(Cn2c(=S)[nH]c(=O)c3[nH]cnc32)c1,NPY2R,ligand displacement,,radioligand,10 µM,inhibition,< 50%
CC1(C)Oc2ccc3ccc(=O)oc3c2C/C1=N/O,DYRK1A,enzyme activity,inhibitor,ADP detection,10 µM,inhibition,38.6%
CC(=O)ON=C1C=CC(=C(C#N)c2ccccc2)C=C1,DYRK1A,enzyme activity,inhibitor,ADP detection,20 µM,activity vs control,82%
C#Cc1cc(-c2cc(Nc3nc(N[C@@H](C)c4ccc(F)cn4)ncc3Cl)n[nH]2)ccc1C=O,"Dual specificity tyrosine-phosphorylation-regulated kinase 3 (DYRK3, Homo sapiens, UniProt O43781)",enzyme activity,inhibitor,,0.2 µM,inhibition,4.84%
N#Cc1ccc(NC(=O)Nc2ccccc2)cc1,PDGFRB,cell-free assay,,competition with immobilised ligand,25 µM,inhibition,67%
Cc1cc(O)c(-c2ccc([C@@H](C)CN(C)C)cc2)c2c1[nH]c(=O)c1sccc12,"Microtubule-associated serine/threonine-protein kinase 3 (MAST3, Homo sapiens, UniProt O60307)",enzyme activity,inhibitor,,0.1 µM,inhibition,2.4%
COc1ccc2oc(-c3ccc4nc(N)oc4c3)c/c(=N\c3ccccc3NC(=O)CCN)c2c1,PDGFRB,binding,,,1 µM,remaining binding,107%
Nc1cc(-c2ccncc2)cs1,DYRK1A,enzyme activity,inhibitor,ADP detection,10 µM,inhibition,25.6%
C1=C/COCc2cc(ccc2OCCN2CCCC2)Nc2nccc(n2)-c2cccc(c2)COC/1,"Myosin light chain kinase 2, skeletal/cardiac muscle (MYLK2, Homo sapiens, UniProt Q9H1R3)",binding,,,0.1 µM,remaining binding,76%
Clc1ccc(-c2cn[nH]c2)s1,DYRK1A,enzyme activity,inhibitor,ADP detection,10 µM,inhibition,52.5%
Nc1ncnc2c1ncn2[C@@H]1O[C@H](COP(=O)(O)OP(=O)(O)O)[C@@H](O)[C@H]1O,"Inositol-tetrakisphosphate 1-kinase (Homo sapiens, UniProt Q13572)",enzyme activity,substrate,,,Km,1.5 µM
